Test results published in ChEMBL document CHEMBL4627284, “Pyrimethamine conjugated histone deacetylase inhibitors: Design, synthesis and evidence for triple negative breast cancer selective cytotoxicity” (Bioorg Med Chem, 2020).
Each block holds one molecule with its values, some of them ahead of it. Activity calls are given as the source filed them. The calls are words filed in the database; no cut-off is given here.

Experiments:
[1] = biological target: Signal transducer and activator of transcription 3 (Homo sapiens) (UniProt P40763); assay: Inhibition of STAT3 in human MDA-MB-231 cells assessed as downregulation of cyclinD1 expression at 5 to 25 uM after 24 hrs by western blot analysis; format: cell-based
Method in brief: (§1)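 MDA-MB-231 cells, 1*10⁶ per well, were grown in DMEM for 24 h, serum-starved for 24 h, then treated for 24 h from DMSO solutions (final DMSO 0.1%; DMSO control). Cells were lysed in RIPA with protease and phosphatase inhibitors and protein equalized by BCA. 20-40 µg was run on 4-20% gels and transferred to PVDF, which was blocked in 5% BSA. Primary antibodies were applied overnight and secondary for 1 h, and band intensities were quantified by infrared imaging.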

[2] = biological target: Signal transducer and activator of transcription 3 (Homo sapiens) (UniProt P40763); assay: Inhibition of STAT3 in human MDA-MB-231 cells assessed as change in Bcl-2 expression at 0.8 to 1.6 uM after 24 hrs by western blot analysis; format: cell-based; method in brief: as §1
MDA-MB-231 [3] = assay: Cell cycle arrest in human MDA-MB-231 cells assessed as accumulation of cells at G1 phase at 5 uM incubated for 48 hrs RNase/PI staining based flow cytometry assay (reference value: 64.3 %); format: functional
Method in brief: (§2)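 MDA-MB-231 cells, 5*10⁶ per 10 cm plate, were grown in DMEM for 24 h and then dosed for 48 h from DMSO stocks (final DMSO 0.1%; DMSO as control). Cells were trypsinized, washed twice in cold PBS and fixed in 70% ethanol overnight at -20°C. They were treated with 200 ug/mL RNase for 30 min, stained with 50 ug/mL PI at RT for 30 min, and DNA content was read by flow cytometry.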

MDA-MB-231 [4] = assay: Cell cycle arrest in human MDA-MB-231 cells assessed as accumulation of cells at G2 phase at 5 uM incubated for 48 hrs RNase/PI staining based flow cytometry assay (reference value: 17.4 %); format: functional; method in brief: as §2
[5] = biological target: Signal transducer and activator of transcription 3 (Homo sapiens) (UniProt P40763); assay: Inhibition of STAT3 in human MDA-MB-231 cells assessed as slight down regulation of pSTAT3 expression at 50 to 100 uM after 24 hrs by western blot analysis; format: cell-based; method in brief: as §1
[6] = biological target: Signal transducer and activator of transcription 3 (Homo sapiens) (UniProt P40763); assay: Inhibition of STAT3 in human MDA-MB-231 cells assessed as upregulation of p-p38 expression after 24 hrs by western blot analysis; format: cell-based; method in brief: as §1
[7] = biological target: Signal transducer and activator of transcription 3 (Homo sapiens) (UniProt P40763); assay: Inhibition of STAT3 in human MDA-MB-231 cells assessed as downregulation of Bcl-xL expression after 24 hrs by western blot analysis; format: cell-based; method in brief: as §1
Histone deacetylase 1 = Histone deacetylase 1 (Homo sapiens, UniProt Q13547); assay: Inhibition of human recombinant HDAC1 using fluorogenic HDAC substrate preincubated for 30 mins followed by substrate addition and measured after 15 mins by fluorogenic assay
Histone deacetylase 8 = biological target: T1, Histone deacetylase 8 (Homo sapiens, UniProt Q9BY41); assay: Inhibition of human recombinant HDAC8 using fluorogenic HDAC substrate class 2A preincubated for 30 mins followed by substrate addition and measured after 15 mins by fluorogenic assay
T1 sequence (Q9BY41 whole entry): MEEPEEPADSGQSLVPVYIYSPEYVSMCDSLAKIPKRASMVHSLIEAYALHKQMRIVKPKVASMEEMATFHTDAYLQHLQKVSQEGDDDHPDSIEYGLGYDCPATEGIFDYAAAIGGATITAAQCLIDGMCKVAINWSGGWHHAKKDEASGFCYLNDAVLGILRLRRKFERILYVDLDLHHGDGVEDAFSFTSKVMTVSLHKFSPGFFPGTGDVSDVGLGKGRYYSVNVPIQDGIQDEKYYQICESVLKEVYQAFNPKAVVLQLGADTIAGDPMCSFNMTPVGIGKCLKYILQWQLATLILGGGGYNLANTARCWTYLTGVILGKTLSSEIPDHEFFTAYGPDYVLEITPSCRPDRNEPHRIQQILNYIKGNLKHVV

MDA-MB-231 [8] = assay: cells; format: functional, cell-based; conditions: Homo sapiens, MDA-MB-231, 72 h
[9] = biological target: T2, Protein deacetylase HDAC6 (Homo sapiens, UniProt Q9UBN7); assay: Inhibition of human recombinant HDAC6 using fluorogenic HDAC substrate 3 preincubated for 30 mins followed by substrate addition and measured after 15 mins by fluorogenic assay
T2 sequence (Q9UBN7 whole entry): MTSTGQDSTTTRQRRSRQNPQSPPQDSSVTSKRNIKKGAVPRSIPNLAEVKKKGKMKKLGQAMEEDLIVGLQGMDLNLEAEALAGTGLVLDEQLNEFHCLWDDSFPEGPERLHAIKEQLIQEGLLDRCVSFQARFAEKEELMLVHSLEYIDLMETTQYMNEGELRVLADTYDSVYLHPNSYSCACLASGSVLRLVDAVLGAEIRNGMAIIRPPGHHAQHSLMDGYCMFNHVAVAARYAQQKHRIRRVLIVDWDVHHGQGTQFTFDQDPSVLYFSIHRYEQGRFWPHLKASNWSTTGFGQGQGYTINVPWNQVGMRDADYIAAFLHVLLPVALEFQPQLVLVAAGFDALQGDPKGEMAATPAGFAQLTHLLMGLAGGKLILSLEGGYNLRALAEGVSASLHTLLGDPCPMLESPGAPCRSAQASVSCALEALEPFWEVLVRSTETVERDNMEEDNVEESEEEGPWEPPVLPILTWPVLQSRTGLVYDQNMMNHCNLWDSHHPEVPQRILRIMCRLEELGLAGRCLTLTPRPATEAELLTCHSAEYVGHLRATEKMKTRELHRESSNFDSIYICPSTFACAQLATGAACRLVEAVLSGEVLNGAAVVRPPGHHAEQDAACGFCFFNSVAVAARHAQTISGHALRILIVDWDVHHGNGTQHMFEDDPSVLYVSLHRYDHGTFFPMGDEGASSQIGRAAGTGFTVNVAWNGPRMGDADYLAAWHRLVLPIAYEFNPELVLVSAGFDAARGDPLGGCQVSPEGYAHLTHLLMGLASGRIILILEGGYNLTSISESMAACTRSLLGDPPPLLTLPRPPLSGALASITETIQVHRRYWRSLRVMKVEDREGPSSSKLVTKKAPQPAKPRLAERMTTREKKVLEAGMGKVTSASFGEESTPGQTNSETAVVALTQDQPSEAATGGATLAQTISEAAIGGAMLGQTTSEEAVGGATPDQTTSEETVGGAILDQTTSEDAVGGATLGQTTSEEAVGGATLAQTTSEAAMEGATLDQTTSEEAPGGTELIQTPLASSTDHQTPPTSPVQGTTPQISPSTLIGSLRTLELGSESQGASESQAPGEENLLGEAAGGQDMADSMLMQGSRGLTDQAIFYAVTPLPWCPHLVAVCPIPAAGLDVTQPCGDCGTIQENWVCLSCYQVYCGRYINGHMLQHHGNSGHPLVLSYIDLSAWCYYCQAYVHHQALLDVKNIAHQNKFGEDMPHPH

A549 = assay: cells; format: functional, cell-based; conditions: Homo sapiens, A549, 72 h
MCF7 = assay: cells; format: functional, cell-based; conditions: Homo sapiens, MCF7, 72 h
Vero = assay: cells; conditions: Chlorocebus sabaeus, 72 h

Sequence of Signal transducer and activator of transcription 3 (Homo sapiens) (P40763 whole entry): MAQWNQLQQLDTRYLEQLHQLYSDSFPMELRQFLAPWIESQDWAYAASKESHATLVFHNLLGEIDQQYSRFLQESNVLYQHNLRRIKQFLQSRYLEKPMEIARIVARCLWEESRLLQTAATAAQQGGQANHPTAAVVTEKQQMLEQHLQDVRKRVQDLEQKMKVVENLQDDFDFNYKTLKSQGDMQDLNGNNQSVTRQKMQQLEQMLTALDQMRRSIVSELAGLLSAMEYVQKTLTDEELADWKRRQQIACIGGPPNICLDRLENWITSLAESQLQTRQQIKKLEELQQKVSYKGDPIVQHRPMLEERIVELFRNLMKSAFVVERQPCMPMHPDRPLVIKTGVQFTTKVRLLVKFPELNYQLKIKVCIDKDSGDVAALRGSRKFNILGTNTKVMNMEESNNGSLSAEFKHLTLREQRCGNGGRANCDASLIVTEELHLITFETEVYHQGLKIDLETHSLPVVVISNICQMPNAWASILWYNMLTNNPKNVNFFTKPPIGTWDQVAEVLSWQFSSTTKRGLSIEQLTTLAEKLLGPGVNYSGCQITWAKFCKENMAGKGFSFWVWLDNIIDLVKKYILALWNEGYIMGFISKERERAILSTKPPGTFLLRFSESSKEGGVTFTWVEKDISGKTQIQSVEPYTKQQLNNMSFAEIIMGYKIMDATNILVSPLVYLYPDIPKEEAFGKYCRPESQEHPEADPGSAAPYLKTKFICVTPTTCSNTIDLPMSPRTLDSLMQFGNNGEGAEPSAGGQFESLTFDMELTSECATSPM
Sequence of Histone deacetylase 1 (Q13547 whole entry): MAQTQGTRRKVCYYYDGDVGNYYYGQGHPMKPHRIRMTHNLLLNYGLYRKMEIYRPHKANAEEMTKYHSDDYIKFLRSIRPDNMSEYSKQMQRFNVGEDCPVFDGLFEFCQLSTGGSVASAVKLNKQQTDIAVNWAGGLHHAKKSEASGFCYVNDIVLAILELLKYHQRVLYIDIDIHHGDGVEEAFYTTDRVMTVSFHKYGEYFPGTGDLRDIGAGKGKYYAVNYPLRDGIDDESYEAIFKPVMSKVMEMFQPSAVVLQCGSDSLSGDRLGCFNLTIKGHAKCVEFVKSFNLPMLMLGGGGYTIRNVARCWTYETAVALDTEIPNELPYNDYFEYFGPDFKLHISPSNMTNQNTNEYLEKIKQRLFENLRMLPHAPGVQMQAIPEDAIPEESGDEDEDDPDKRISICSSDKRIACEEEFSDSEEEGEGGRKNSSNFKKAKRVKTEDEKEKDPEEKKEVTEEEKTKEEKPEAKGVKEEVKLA

inhibition [1]: Active
inhibition [2]: inactive
inhibition [5]: Active
inhibition [6]: Dose-dependent effect
inhibition [7]: Dose-dependent effect
Compound: O=C(CCCCCCC(=O)Nc1ccccc1)NO [VORINOSTAT]
Activity (MDA-MB-231 [3]): 18.2%
Activity (MDA-MB-231 [4]): 65.1%

IC50 (Histone deacetylase 1): 260 nM
IC50 (Histone deacetylase 8): 2800 nM
IC50 (MDA-MB-231 [8]): 38400 nM
IC50 [9]: 46 nM
Compound: CCc1nc(N)nc(N)c1-c1ccc(-c2cn(CCCCCC(=O)NO)nn2)cc1

IC50 (Histone deacetylase 1): 2200 nM
IC50 (Histone deacetylase 8): 1800 nM
IC50 [9]: 400 nM
Compound: CCc1nc(N)nc(N)c1-c1ccc(/C=C/C(=O)NO)cc1

IC50 (A549): 114000 nM
IC50 (MCF7): 96600 nM
IC50 (MDA-MB-231 [8]): 94900 nM
Compound: CCOC(=O)CCCCCCCn1cc(-c2ccc(-c3c(N)nc(N)nc3CC)cc2)nn1
IC50 (Vero): 113000 nM
